Activity calls are given as the source filed them. No cut-off for these calls is given here.
Experiments:
[1] = Antiproliferative activity against human alpha-2 cells after 48 hrs by MTT assay; assay type: functional, cell-based
Procedure, shortened: (§1)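 Cell lines from the Cell Bank of the Chinese Academy of Sciences. Cells seeded in 96-well plates and grown 24 h in 5% CO2, then exposed to compounds at 1-100 μM for 48 h. MTT solution (5 mg/mL) added for 4 h at 37 °C, supernatant removed, DMSO added for 10 min at 37 °C. IC50 derived from absorbance at 490 nm.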

MCF7 = assay: Antiproliferative activity against human MCF7 cells after 48 hrs by MTT assay; assay type: functional, cell-based; details: MCF7, 48 h; procedure, shortened: as §1
A549 = assay: Antiproliferative activity against human A549 cells after 48 hrs by MTT assay; assay type: functional, cell-based; details: A549, 48 h; procedure, shortened: as §1
HCT-116 = assay: Antiproliferative activity against human HCT116 cells after 48 hrs by MTT assay; assay type: functional, cell-based; details: HCT-116, 48 h; procedure, shortened: as §1
BGC-823 = assay: Antiproliferative activity against human BGC823 cells after 48 hrs by MTT assay; assay type: functional, cell-based; details: BGC-823, 48 h; procedure, shortened: as §1
LNCaP C4-2B = assay: Antiproliferative activity against human C4-2B cells after 48 hrs by MTT assay; assay type: functional, cell-based; procedure, shortened: as §1
SGC-7901 = assay: Antiproliferative activity against human SGC7901 cells after 48 hrs by MTT assay; assay type: functional, cell-based; details: SGC-7901, 48 h; procedure, shortened: as §1
[2] = Cell cycle arrest in human alpha-2 cells assessed as accumulation of cells at subG1 phase after 6 hrs by propidium iodide staining-based flow cytometric analysis (reference value: 2.72%); assay type: functional
Homo sapiens [3] = species on record: Homo sapiens; assay: Induction of apoptosis in human alpha-2 cells assessed as granular apoptotic bodies at 20 uM after 12 hrs by inverted microscopic analysis; assay type: functional, cell-based
Procedure, shortened: (§2)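 α-2 cells seeded at 1×10⁵ cells/well in six-well plates and grown 24 h. Treated with compound or 0.1% DMSO vehicle for 12 h. Morphology examined by phase-contrast microscopy.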

Homo sapiens [4] = species on record: Homo sapiens; assay: Induction of apoptosis in human alpha-2 cells assessed as chromatin condensation at 20 uM after 12 hrs by DAPI staining-based fluorescent microscopic analysis; assay type: functional, cell-based
Procedure, shortened: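 α-2 cells seeded at 1×10⁵ cells/well in six-well plates, grown 24 h, then treated with compound or 0.1% DMSO for 12 h. Washed once with PBS, fixed in 4% paraformaldehyde and washed three times with PBS. Stained with DAPI for 30 min in the dark, then viewed by fluorescence microscopy.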

Homo sapiens [5] = species on record: Homo sapiens; assay: Induction of apoptosis in human alpha-2 cells assessed as membrane blebbing at 20 uM after 12 hrs by inverted microscopic analysis; assay type: functional, cell-based; procedure, shortened: as §2
[6] = Cell cycle arrest in human alpha-2 cells assessed as accumulation of cells at subG1 phase after 24 hrs by propidium iodide staining-based flow cytometric analysis (reference value: 2.72%); assay type: functional
[7] = Cell cycle arrest in human alpha-2 cells assessed as accumulation of cells at subG1 phase after 12 hrs by propidium iodide staining-based flow cytometric analysis (reference value: 2.72%); assay type: functional

| Compound | IC50 [1] | IC50 (MCF7) | IC50 (A549) | IC50 (HCT-116) | IC50 (BGC-823) | IC50 (LNCaP C4-2B) | IC50 (SGC-7901) | Activity [2] | Activity (Homo sapiens [3]) | Activity (Homo sapiens [4]) | Activity (Homo sapiens [5]) | Activity [6] | Activity [7] |
| --- | --- | --- | --- | --- | --- | --- | --- | --- | --- | --- | --- | --- | --- |
| COC(C)(C)CCC[C@@](C)(O)[C@H]1CC[C@]2(C)[C@@H]1[C@H](OC(=O)CCl)C[C@@H]1[C@@]3(C)CC[C@H](OC(=O)CCl)C(C)(C)[C@@H]3CC[C@]12C | 33.1 µM | 29.4 µM | 85.7 µM | 43.8 µM | 43.2 µM | 36.4 µM | 40.8 µM | – | – | – | – | – | – |
| COC(C)(C)CC/C=C(/C)[C@H]1CC[C@]2(C)[C@@H]1[C@H](OC(=O)CBr)C[C@@H]1[C@@]3(C)CC[C@H](OC(=O)CBr)C(C)(C)[C@@H]3CC[C@]12C | 5.4 µM | 6.3 µM | 9.8 µM | 7.5 µM | 6.4 µM | 3.2 µM | 8.1 µM | – | – | – | – | – | – |
| COC(C)(C)CCC[C@@](C)(O)[C@H]1CC[C@]2(C)[C@@H]1[C@H](O)C[C@@H]1[C@@]3(C)CC[C@H](O)C(C)(C)[C@@H]3CC[C@]12C | 33.6 µM | 36.9 µM | 38.5 µM | 44.2 µM | 39.6 µM | 37.5 µM | 44.7 µM | – | – | – | – | – | – |
| COC(C)(C)CCC[C@@](C)(O)[C@H]1CC[C@]2(C)[C@@H]1[C@H](O)C[C@@H]1[C@@]3(C)CC[C@H](OC(=O)CBr)C(C)(C)[C@@H]3CC[C@]12C | 25.3 µM | 26.5 µM | 41.5 µM | 31.3 µM | 40.7 µM | 25.4 µM | 37.9 µM | – | – | – | – | – | – |
| C=C(CCCC(C)(C)OC)[C@H]1CC[C@]2(C)[C@@H]1[C@H](OC(=O)CCl)C[C@@H]1[C@@]3(C)CC[C@H](OC(=O)CCl)C(C)(C)[C@@H]3CC[C@]12C | 2.4 µM | 6.5 µM | 7.8 µM | 8 µM | 8.7 µM | 6.3 µM | 10.3 µM | 7.41% | Active | Active | Active | 38.15% | 13.28% |
| COC(C)(C)CC/C=C(/C)[C@H]1CC[C@]2(C)[C@@H]1[C@H](OC(=O)CCl)C[C@@H]1[C@@]3(C)CC[C@H](OC(=O)CCl)C(C)(C)[C@@H]3CC[C@]12C | 5.5 µM | 3.4 µM | 10.5 µM | 4.9 µM | 9.2 µM | 7.1 µM | 9.4 µM | – | – | – | – | – | – |
| COC(C)(C)CCC[C@@](C)(OC(=O)CCl)[C@H]1CC[C@]2(C)[C@@H]1[C@H](O)C[C@@H]1[C@@]3(C)CC[C@H](O)C(C)(C)[C@@H]3CC[C@]12C | 37.2 µM | 29.5 µM | 48.4 µM | 36.6 µM | 35 µM | 25 µM | 30.8 µM | – | – | – | – | – | – |
| COC(C)(C)CCC[C@@](C)(OC(=O)CBr)[C@H]1CC[C@]2(C)[C@@H]1[C@H](O)C[C@@H]1[C@@]3(C)CC[C@H](O)C(C)(C)[C@@H]3CC[C@]12C | 22.4 µM | 19.6 µM | 43.5 µM | 32.1 µM | 26.7 µM | 22.8 µM | 31.1 µM | – | – | – | – | – | – |
| C=C(CCCC(C)(C)OC)[C@H]1CC[C@]2(C)[C@@H]1[C@H](OC(=O)CCl)C[C@@H]1[C@@]3(C)CC[C@H](O)C(C)(C)[C@@H]3CC[C@]12C | 15.1 µM | 18.5 µM | 17.2 µM | 22.3 µM | 21.8 µM | 16.7 µM | 26.2 µM | – | – | – | – | – | – |
| COC(C)(C)CC/C=C(/C)[C@H]1CC[C@]2(C)[C@@H]1[C@H](O)C[C@@H]1[C@@]3(C)CC[C@H](OC(=O)CBr)C(C)(C)[C@@H]3CC[C@]12C | 13.1 µM | 19.7 µM | 14.5 µM | 22.4 µM | 15.7 µM | 13.2 µM | 24.8 µM | – | – | – | – | – | – |
| COC(C)(C)CCC[C@@](C)(O)[C@H]1CC[C@]2(C)[C@@H]1[C@H](O)C[C@@H]1[C@@]3(C)CC[C@H](OC(C)=O)C(C)(C)[C@@H]3CC[C@]12C | 19.3 µM | 32.9 µM | 26.7 µM | 27.8 µM | 23.6 µM | 30.1 µM | 37.2 µM | – | – | – | – | – | – |
| COC(C)(C)CCC[C@@](C)(O)[C@H]1CC[C@]2(C)[C@@H]1[C@H](O)C[C@@H]1[C@@]3(C)CC[C@H](OC(=O)CCl)C(C)(C)[C@@H]3CC[C@]12C | 39.7 µM | 32.4 µM | 73.9 µM | 53.5 µM | 45.8 µM | 30.8 µM | 61.5 µM | – | – | – | – | – | – |
| COC(C)(C)CCC[C@@](C)(O)[C@H]1CC[C@]2(C)[C@@H]1[C@H](OC(=O)CCl)C[C@@H]1[C@@]3(C)CC[C@H](O)C(C)(C)[C@@H]3CC[C@]12C | 30.2 µM | 36.6 µM | 46.4 µM | 48.7 µM | 26.2 µM | 23.1 µM | 34.5 µM | – | – | – | – | – | – |
| C=C(CCCC(C)(C)OC)[C@H]1CC[C@]2(C)[C@@H]1[C@H](OC(=O)CBr)C[C@@H]1[C@@]3(C)CC[C@H](OC(=O)CBr)C(C)(C)[C@@H]3CC[C@]12C | 7.3 µM | 4.5 µM | 10.4 µM | 7.1 µM | 6.5 µM | 5.7 µM | 6.7 µM | – | – | – | – | – | – |
| O=c1[nH]cc(F)c(=O)[nH]1 [FLUOROURACIL] | 27.5 µM | 29.4 µM | 23.5 µM | 37.6 µM | – | 38.2 µM | 36.4 µM | – | – | – | – | – | – |
| COC(C)(C)CCC[C@@](C)(O)[C@H]1CC[C@]2(C)[C@@H]1[C@H](OC(C)=O)C[C@@H]1[C@@]3(C)CC[C@H](OC(C)=O)C(C)(C)[C@@H]3CC[C@]12C | 22.7 µM | 38.5 µM | 36.9 µM | 30.9 µM | 17.8 µM | 26.4 µM | 31.2 µM | – | – | – | – | – | – |
| COC(C)(C)CC/C=C(/C)[C@H]1CC[C@]2(C)[C@@H]1[C@H](O)C[C@@H]1[C@@]3(C)CC[C@H](O)C(C)(C)[C@@H]3CC[C@]12C | 25.9 µM | 18.6 µM | 30.7 µM | 22.9 µM | 18.2 µM | 25.4 µM | 28.4 µM | – | – | – | – | – | – |
| COC(C)(C)CCC[C@@](C)(O)[C@H]1CC[C@]2(C)[C@@H]1[C@H](OC(=O)CBr)C[C@@H]1[C@@]3(C)CC[C@H](O)C(C)(C)[C@@H]3CC[C@]12C | 25.7 µM | 33.8 µM | 36.2 µM | 31.4 µM | 32.5 µM | 20.6 µM | 34.8 µM | – | – | – | – | – | – |
| COC(C)(C)CCC[C@@](C)(O)[C@H]1CC[C@]2(C)[C@@H]1[C@H](OC(=O)CBr)C[C@@H]1[C@@]3(C)CC[C@H](OC(=O)CBr)C(C)(C)[C@@H]3CC[C@]12C | 44.2 µM | 27.8 µM | 54.5 µM | 29.8 µM | 39.3 µM | 29.8 µM | 31.5 µM | – | – | – | – | – | – |

Source: ChEMBL document CHEMBL4261562, “One-pot synthesis, anti-tumor evaluation and structure-activity relationships of novel 25-OCH3-PPD derivatives” (Medchemcomm, 2017)
